Source: the RNAGym collection of RNA variant scans (doi:10.1126/science.aae0568)
Fewer inactive variants are shown than the library holds.

B1: tRNA (parent)
chain: GUUCCGUUGGCGUAAUGGUAACGCGUCUCCCUCCUAAGGAGAAGACUGCGGGUUCGAGUCCCGUACGGAACG

Variants of: B1
Experiment: yeast fitness relative to wild type (ratio to wild type); higher = fitter; tRNA-Arg(CCU), competitive growth, 37 C, YPD
In short: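 Genotype frequency changes were the basis for Darwinian fitness relative to wild type. The frequencies came from 100-nucleotide paired-end sequencing of gene amplicons from the start population and each end population of pooled yeast strains with tRNA-Arg(CCU) gene variants at the native locus. Competition ran in YPD at 37°C for 24 hours in six replicates, genotypes needed ≥ 100 starting reads, and estimates < 0.5 were set to 0.5.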

| Variant | yeast fitness |
| --- | --- |
| GUUCCCUUGGCGUAAUGGUAAAGCGUCUCCCUCCUAAGGAAAACACUGCGGGUUCGAGUCCCGUACGGAACG [G6C C22A G41A G44C] | ≤ 0.5 |
| GUUCCCUUGGCGUAAUGGUAACGCGUCUCCCUCCUAAGGAGAAGACUGCGGGUUGGAGUCCCGUACGGAACG [G6C C55G] | 0.695 |
| GUUCCCUUGGCGUAAUGGUAACGCGUCUCCCUCCUAAGGAGAAGACUGCGGGUUAGAGUCCCGUACGGAACG [G6C C55A] | 0.717 |
| GUUCCCUUGGCGUAAUGGUAACGGGUGUACCUCUUAAGGAGAAGACUGCGGGUUCGAGUCCCGUACGGAACG [G6C C24G C27G C29A C34U] | 0.684 |
| GUUCCCUUGGUGUAAUGGUACCGCGUCUCCCUCCUAAGGAGAAGACUGCGGAUUCGAGUCACGUACCGAACG [G6C C11U A21C G52A C61A G67C] | ≤ 0.5 |
| GUUCCCUUGGCGUAAUGGUAACGCGUCUCCCUCCUAAGGAGAAGAUUGCGGGUUCGCGUCCCGUACGGAACG [G6C C46U A57C] | ≤ 0.5 |
| GUUCCCUUGGCGUAAUGGUAACGCGUCUCCCUCUUAAGGAGAAAACUGCGGGUUGGAGUCCCGUAGGGAACG [G6C C34U G44A C55G C66G] | 0.649 |
| GUUCCCUUGGCGUAAUGGUAAAGCGUCUCCGUCCUAAGGAGAAGACUGGGGGUUCGAGUCCCGUACGCAACG [G6C C22A C31G C49G G68C] | ≤ 0.5 |
| GUUCCCUUGGCGUAAUGGUAACGCGUCUCCCUCCUAAGGAGAAGACUGCGGGUUCGCGUCCCGUUCGGAACG [G6C A57C A65U] | ≤ 0.5 |
| GUUCCCUUGGCGUAAUGGUAACGCGUCUCCCUCCUAAGGAGAAGACUGCGGGUUCGAGUCCCGUCCGGAACG [G6C A65C] | 0.872 |
| GUUCCCUUGGCGUAAUGGUAACGCGUCUCCCUGCUAACGAGAAGACUGCGGGUUCGAGUCCCGUACGGAACG [G6C C33G G38C] | ≤ 0.5 |
| GUUCCCUUGGCGUAAUGGUAACGAGUCACCCUCUUAAGGAGAAGACUGCGGGUUCGAGUCCCGUACGGAACG [G6C C24A U28A C34U] | ≤ 0.5 |
| GUUCCCUUGGCGUAAUGGUAACGCGUCUCCCUCCUAAGGAGAAGACUGCGGGUUCGGGUCCCGUGUGGAACG [G6C A57G A65G C66U] | 0.537 |
| GUUCCCUUGGCGUAAUGGUAACGCGUCUCCCUCGUAAGGAGAAGACUGCGGGUUCGAGUCCCGUGCGGAACG [G6C C34G A65G] | ≤ 0.5 |
| GUUCCCUUGGCGUAAUGGUAACGCGUCUCCCUCUUAAGGAGAAGACUGCGGGUUCGAGUCCCGUAUGGAUCG [G6C C34U C66U A70U] | 0.639 |
| GUUCCCUUGGCGUAAUGGUAACGCGUCUCACUCCUAAGGAGAAGGCUGCGGGUUGGUGUCCGGUACGGAACG [G6C C30A A45G C55G A57U C62G] | ≤ 0.5 |
| GUUCCCUUGGCGUAAUGGUAACGCGUCUCCCUCCUAAGGAGAAGACUGCGGGUUGGAGUCCCGUACGGACCG [G6C C55G A70C] | ≤ 0.5 |
| GUUCCCUUGGCGUAAUGGUAACGCGUCUCCCUUCUAAGGAGAAGACUGCGGCUUAGAGUCCCGUACGGAACG [G6C C33U G52C C55A] | ≤ 0.5 |
| GUUCCCUUGGCGUAAUGGUAACGCGUCUGUCUCCUAAGGAGAAGACUGCGCGUUCGAGUCCCGUAAGGAACG [G6C C29G C30U G51C C66A] | 0.686 |

| Variant | yeast fitness |
| --- | --- |
| GUUCCCUUGGCGUAAUGGUAACGUGUCUCCCUCCUAAGGAGAAGACUGCGGGUUCGAGUCCCGUACCGAACG [G6C C24U G67C] | 0.537 |
| GUUCCCUUGGCGUAAUGGUAACGUGUCUCCCUCCUAAGGAGAAGAGUGCGGGUUCGAGUCCCGUACGGAACG [G6C C24U C46G] | 0.586 |
| GUUCCCUUGGCGUAAUGGUAAAGCGUCUCCGUCCUAAGGAGAAGACUGCGGGUUCGAGUCCCGUCCGGAACG [G6C C22A C31G A65C] | ≤ 0.5 |
| GUUCCCUUGGCGUAAUGGUAACGCGUCUCCUUCCAAAGGAGAAGAGUAUGGGUUCGAGUCCCGCACGGAACG [G6C C31U U35A C46G G48A C49U U64C] | ≤ 0.5 |
| GUUCCCUUGGCGUAAUGGUAACGUGUCUCCCUCCUAAGGAGAAGACUGCGGGUUCGAGUCCCGUCCGGAACG [G6C C24U A65C] | ≤ 0.5 |
| GUUCCCUUGGCGUAAUGGUAACGUGUGUCCCUCCUAAGGAGAAGACUGCGGGUUCGAGUCCCGUACGGAACG [G6C C24U C27G] | ≤ 0.5 |
| GUUCCCUUGGGGUAAUGGUAACGCGUCUCCCUCCUAAGGAGAACACUGCGGGUUCGAGUCCCGUACGGAACG [G6C C11G G44C] | ≤ 0.5 |
| GUUCCCUUGGCGUAAUGGUAACGCGUCUCCCUCCUAAGGAGAAGCCUGCGGGUUCAAGUCCCGUACGGAACG [G6C A45C G56A] | 0.568 |
| GUUCCCUUGGCGUAAUGGUAACGCGUCUCCCUGCUCAGGAGAAGACUGAGGGUUCGAGUGCCGUGCGGAUCG [G6C C33G A36C C49A C60G A65G A70U] | ≤ 0.5 |
| GUUCCCUUGGCGUAAUGGUAACGCGUUUCCCUCCUAAGGAGAAGGCUGCGGGUUCGAGUCCCGAACGGAACG [G6C C27U A45G U64A] | 0.67 |
| GUUCCCUUGGCGUAAUGGUAACGCGUCUACCUCCUAAGGAGAAGACUGCGGGUUCGAGUCCCGUACGGAACG [G6C C29A] | 0.667 |
| GUUCCCUUGGCGUAAUGGUAACGCGUCUCGCUCCUAAGGAGAAGACUGCGGGUUCGAGUCCCGUACGGAACG [G6C C30G] | 0.592 |
| GUUCCCUUGGCGUAAUGGUAACGCGUCUCCUUCCUAAGGAGAGGACUGCGGGUUCGAGUCCCGUACGGUACG [G6C C31U A43G A69U] | ≤ 0.5 |
| GUUCCCUUGGCGUAAUGGUAACGAGUCUCCUUCCUAACGAGAAGACUGCGGGUUCGAGUCCCGUACGGAACG [G6C C24A C31U G38C] | ≤ 0.5 |
| GUUCCCUUGGAGUAAUGGUAACGCGUCUCCCUCCUAAGGAGAAGACUGCGGGUUCGAGUCCCGUAGGGAACG [G6C C11A C66G] | 0.592 |
| GUUCCCUUGGCGUAAUGGUAACGGGUCUCCCUCUUAAGGAGAAGACUGCGGGCUGGAGUCCAGUACGGAACG [G6C C24G C34U U53C C55G C62A] | 0.557 |
| GUUCCCUUGGCGUAAUGGUAACGCGUCUACCUCCUAAGGAGAAGACUGCGGGUUAGAGUCCCGUGCGGAACG [G6C C29A C55A A65G] | ≤ 0.5 |
| GUUCCCUUGGCGUAAUGGUAACGCGUCUCCCUUCUAAGGAGAAGACUGCGGGUUCGAGUCCUGUACGGAACG [G6C C33U C62U] | ≤ 0.5 |
| GUUCCCUUGGCGUAAUGGUAACGCGUCUCCUUCGUAAGGAGAAGACUGCGGGUUCGAGUCCCGUACGGAACG [G6C C31U C34G] | ≤ 0.5 |
